From ChEMBL document CHEMBL3272265, “Interferon inducing activities of derivatives of 1,3-dimethyl-4-(3-dimethylaminopropylamino)-1H-pyrazolo(3,4-b)quinoline and related compounds” (J Med Chem, 1976)
The source made the active and inactive calls. No cut-off for these calls is given here.

How the values were obtained:
Mus musculus [1] = test: Induction of interferon level in CD-1 mouse serum at 400 mg/kg, po after 18 to 20 hrs by vesicular stomatitis virus plaque reduction assay; type: functional, organism-based; design: dose 400 mg/kg
Method in brief: (§1)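 Dosing was oral or ip in 15-g female CD-1 mice, at least three per dose level, with compound in sterile distilled water as a solution or suspension. Pooled sera were collected 18–20 hr after dosing. Interferon units/ml were quantified by a plaque reduction assay on mouse L cells with vesicular stomatitis virus challenge, run against an NIAID reference mouse interferon standard.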

Mus musculus [2] = test: Induction of interferon level >= 32 units/mL in ip dosed CD-1 mouse serum after 18 to 20 hrs by vesicular stomatitis virus plaque reduction assay; type: functional; settings: CD-1, Serum, read-out: MED
Method in brief: (§2)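 Female CD-1 mice (15 g; at least three per dose) received compound dissolved or suspended in sterile distilled water, orally or ip. They were bled 18–20 hr later and sera pooled. Interferon was titrated by plaque reduction in mouse L cells challenged with vesicular stomatitis virus, with an NIAID reference mouse interferon standard. MED was the lowest dose giving ≥32 units/ml. Top doses were 400 mg/kg po and 300 mg/kg ip.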

Mus musculus [3] = test: Induction of interferon level >= 32 units/mL in po dosed CD-1 mouse serum after 18 to 20 hrs by vesicular stomatitis virus plaque reduction assay; type: functional; settings: CD-1, Serum, read-out: MED; method in brief: as §2
Mus musculus [4] = test: Induction of interferon level in CD-1 mouse serum at 300 mg/kg, ip after 18 to 20 hrs by vesicular stomatitis virus plaque reduction assay; type: functional, organism-based; design: dose 300 mg/kg; method in brief: as §1
Mus musculus [5] = test: Toxicity in CD-1 mouse at 300 mg/kg, ip; type: organism-based; design: dose 300 mg/kg, route intraperitoneal; settings: in vivo

Cc1nn(C)c2nc3c(cnn3C)c(NCCCN(C)C)c12
Activity (Mus musculus [1]): inactive

Cc1ccc2nc3c(c(C)nn3C)c(NCCCN(C)C)c2c1.Cl
minimal effective dose (Mus musculus [2]): 50 mg/kg
minimal effective dose (Mus musculus [3]): 50 mg/kg

Cc1nn(C)c2nc3ccccc3c(CCNCCCN(C)C)c12
Activity (Mus musculus [1]): inactive

Cc1nn(C)c2nc3ccccc3c(S)c12
Activity (Mus musculus [4]): inactive

Cc1nn(C)c2nc3ccccc3c(NCCCN3CCCC3)c12.Cl
minimal effective dose (Mus musculus [3]): 200 mg/kg

Cc1nn(C)c2nc3cc(F)ccc3c(NCCCN(C)C)c12.Cl
minimal effective dose (Mus musculus [3]): ≥ 100 mg/kg

Cc1nn(C)c2nc3cc(C(=O)NCCCN(C)C)ccc3c(NCCCN(C)C)c12
Activity (Mus musculus [4]): inactive

Cc1nn(C)c2nc3c(cc12)CCCC3
Activity (Mus musculus [1]): inactive

CN(C)CCCNc1ccncc1
Activity (Mus musculus [4]): inactive

CCN(CC)CCCNc1c2ccccc2nc2c1c(C)nn2C.Cl
minimal effective dose (Mus musculus [2]): 300 mg/kg
minimal effective dose (Mus musculus [3]): 400 mg/kg

Cc1nn(C)c2nc3ccccc3c(NCCCN(C)CCCN(C)C)c12.Cl
minimal effective dose (Mus musculus [2]): > 300 mg/kg

Cc1nn(C)c2nc3c(c(C)nn3C)c(NCCCN(C)C)c12
Activity (Mus musculus [1]): inactive

Cc1nn(C)c2nc3ncccc3c(NCCCN(C)C)c12.Cl
minimal effective dose (Mus musculus [2]): ≥ 300 mg/kg

Cc1nn(C)c2nc3ccccc3cc12
Activity (Mus musculus [1]): inactive

Cc1nn(C)c2nc3ccccc3c(NCCCNC(C)C)c12.Cl
minimal effective dose (Mus musculus [2]): ≥ 300 mg/kg

Cc1nn(C)c2nc3ccccc3c(NCCCN3CCNCC3)c12.Cl
minimal effective dose (Mus musculus [2]): 100 mg/kg

Cc1nn(C)c2nc3ccccc3c(NCCCN3CCN(C)CC3)c12.Cl
minimal effective dose (Mus musculus [2]): 300 mg/kg

Cc1nn(C)c2nc3ccccc3c(N3CCCCC3CCN(C)C)c12 (centres undefined)
Activity (Mus musculus [4]): inactive

Cc1nn(C)c2nc3cc([N+](=O)[O-])ccc3c(NCCCN(C)C)c12
Activity (Mus musculus [4]): inactive

Cc1nn(C)c2nc3cccc([N+](=O)[O-])c3c(NCCCN(C)C)c12
Activity (Mus musculus [1]): inactive

Cc1cc(C)c2nc3c(c(C)nn3C)c(NCCCN(C)C)c2c1.Cl
minimal effective dose (Mus musculus [3]): 400 mg/kg

Cc1nn(C)c2nc3ccccc3c(NCCCNC3CCCCC3)c12.Cl
Activity (Mus musculus [5]): Toxic

CCN(CC)CCCC(C)Nc1c2ccccc2nc2c1c(C)nn2C (centres undefined)
Activity (Mus musculus [1]): inactive

Cc1cc(Nc2ccccc2CNCCCN(C)C)n(C)n1
Activity (Mus musculus [4]): inactive

Cc1nn(C)c2nc3ccccc3c(CNCCCN(C)C)c12.Cl
minimal effective dose (Mus musculus [2]): ≥ 300 mg/kg

Cc1nn(C)c2nc3c(Cl)cccc3c(NCCCN(C)C)c12
Activity (Mus musculus [4]): inactive

CC(=O)Nc1ccc2c(NCCCN(C)C)c3c(C)nn(C)c3nc2c1
Activity (Mus musculus [1]): inactive

Cc1nsc2nc3ccccc3c(NCCCN(C)C)c12
Activity (Mus musculus [1]): inactive

Cc1nn(C)c2nc3ccccc3c(Cl)c12
Activity (Mus musculus [1]): inactive

COc1cc2nc3c(c(C)nn3C)c(NCCCN(C)C)c2cc1OC.Cl
minimal effective dose (Mus musculus [2]): 50 mg/kg
minimal effective dose (Mus musculus [3]): 50 mg/kg

Cc1cc(Nc2c3ccccc3nc3c2c(C)nn3C)n(C)n1
Activity (Mus musculus [4]): inactive

Cc1nn(C)c2nc3cc(N)ccc3c(NCCCN(C)C)c12
Activity (Mus musculus [1]): inactive

CNCc1c2ccccc2nc2c1c(C)nn2C
Activity (Mus musculus [4]): inactive

Cc1nn(C)c2nc3cccc(N)c3c(NCCCN(C)C)c12
Activity (Mus musculus [4]): inactive

Cc1nn(C)c2nc3ccccc3c(NCCCC(=O)O)c12
Activity (Mus musculus [4]): inactive

CNc1c2ccccc2nc2c1c(C)nn2C
Activity (Mus musculus [1]): inactive

Cc1nn(C)c2nc3cc(C(N)=O)ccc3c(NCCCN(C)C)c12
Activity (Mus musculus [1]): inactive

Cc1nn(C)c2nc3cc(C(=O)O)ccc3c(NCCCN(C)C)c12
Activity (Mus musculus [4]): inactive

Cc1nn(C)c2c1Cc1ccccc1N2
Activity (Mus musculus [1]): inactive

Cc1nn(C)c2nc3ccccc3c(NCCCO)c12
Activity (Mus musculus [1]): inactive

Cc1nn(C)c2nc3ccccc3c(NCCCCl)c12
Activity (Mus musculus [1]): inactive

CNCCCNc1c2ccccc2nc2c1c(C)nn2C.Cl
minimal effective dose (Mus musculus [2]): 150 mg/kg
minimal effective dose (Mus musculus [3]): 200 mg/kg

Cc1nn(C)c2nc3ccccc3c(NN3CCN(C)CC3)c12.Cl
minimal effective dose (Mus musculus [2]): 300 mg/kg

CCNc1ccc2nc3c(c(C)nn3C)c(NCCCN(C)C)c2c1.Cl
minimal effective dose (Mus musculus [2]): 25 mg/kg
minimal effective dose (Mus musculus [3]): 50 mg/kg

COc1cccc2nc3c(c(C)nn3C)c(NCCCN(C)C)c12.Cl
minimal effective dose (Mus musculus [2]): 100 mg/kg
minimal effective dose (Mus musculus [3]): 100 mg/kg

COC(=O)CCCNc1c2ccccc2nc2c1c(C)nn2C
Activity (Mus musculus [4]): inactive

Cc1nn(C)c2nc3cc(CO)ccc3c(NCCCN(C)C)c12.Cl
minimal effective dose (Mus musculus [2]): 100 mg/kg
minimal effective dose (Mus musculus [3]): 200 mg/kg

Cc1nn(C)c2nc3ccccc3c(NCCCNC(C)(C)C)c12.Cl
minimal effective dose (Mus musculus [2]): ≥ 300 mg/kg

Cc1nn(C)c2nc3ccccc3c(NCCCCCN(C)C)c12.Cl
minimal effective dose (Mus musculus [2]): 150 mg/kg
minimal effective dose (Mus musculus [3]): 200 mg/kg

Cc1cc2nc3c(c(C)nn3C)c(NCCCN(C)C)c2cc1C.Cl
minimal effective dose (Mus musculus [2]): 25 mg/kg
minimal effective dose (Mus musculus [3]): 50 mg/kg

Cc1nn(C)c2nc3ccccc3c(NCCCCN(C)C)c12.Cl
minimal effective dose (Mus musculus [3]): 200 mg/kg

CCN1CCCC(Nc2c3ccccc3nc3c2c(C)nn3C)C1.Cl (centres undefined)
minimal effective dose (Mus musculus [2]): ≥ 300 mg/kg

Cc1nn(C)c2nc3ccc(S(=O)(=O)O)cc3c(NCCCN(C)C)c12
Activity (Mus musculus [4]): inactive

Cc1nn(C)c2nc3ncncc3c(NCCCN(C)C)c12
Activity (Mus musculus [4]): inactive

Cc1cc(Nc2ccccc2C(=O)NCCCN(C)C)n(C)n1
Activity (Mus musculus [4]): inactive

Cc1nn(C)c2nc3cc4ccccc4cc3c(NCCCN(C)C)c12.Cl
minimal effective dose (Mus musculus [2]): 100 mg/kg

Cc1nn(C)c2nc3ccccc3c(NCCCN)c12.Cl
minimal effective dose (Mus musculus [2]): ≥ 300 mg/kg

Cc1nn(C)c2nc3cc(O)ccc3c(NCCCN(C)C)c12
Activity (Mus musculus [4]): inactive

CC(=O)Nc1ccc2nc3c(c(C)nn3C)c(NCCCN(C)C)c2c1
Activity (Mus musculus [4]): inactive

COc1ccc2c(NCCCN(C)C)c3c(C)nn(C)c3nc2c1.Cl
minimal effective dose (Mus musculus [2]): 50 mg/kg
minimal effective dose (Mus musculus [3]): 50 mg/kg

Cc1nn(CC(=O)O)c2nc3ccccc3c(NCCCN(C)C)c12
Activity (Mus musculus [4]): inactive

Cc1nn(C)c2nc3ccccc3c(NCCCNC=O)c12
Activity (Mus musculus [4]): inactive

COc1cccc2c(NCCCN(C)C)c3c(C)nn(C)c3nc12.Cl
minimal effective dose (Mus musculus [2]): 50 mg/kg
minimal effective dose (Mus musculus [3]): 100 mg/kg

Cc1ccc2c(NCCCN(C)C)c3c(C)nn(C)c3nc2c1C.Cl
minimal effective dose (Mus musculus [2]): 200 mg/kg
minimal effective dose (Mus musculus [3]): 200 mg/kg

CN(C)CCCNc1c2ccccc2nc2c1cnn2C.Cl
minimal effective dose (Mus musculus [3]): 200 mg/kg

Cc1nn(C)c2nc3ccccc3c(N)c12
Activity (Mus musculus [1]): inactive

Cc1nn(C)c2nc3ccccc3c(NCCN(C)C)c12.Cl
minimal effective dose (Mus musculus [3]): 400 mg/kg

CSCCCNc1c2ccccc2nc2c1c(C)nn2C
Activity (Mus musculus [1]): inactive

Cc1nn(C)c2nc3ccccc3c(NC34CC5CC(CC(C5)C3)C4)c12
Activity (Mus musculus [4]): inactive

Cc1nn(C)c2nc3ccccc3c(SCc3ccccc3)c12
Activity (Mus musculus [1]): inactive

Cc1n[nH]c2nc3ccccc3c(NCCCN(C)C)c12
Activity (Mus musculus [4]): inactive

CN(C)CCCNc1c2ccccc2nc2c1ccn2C
minimal effective dose (Mus musculus [3]): 200 mg/kg

Cc1nn(C)c2nc3ccccc3c(NCCC[S+](C)[O-])c12 (centres undefined)
Activity (Mus musculus [1]): inactive

CN(C)CCCNc1ccnc2ccccc12
Activity (Mus musculus [4]): inactive

COc1ccc(-n2nc(C)c3c(NCCCN(C)C)c4ccccc4nc32)cc1
Activity (Mus musculus [4]): inactive

Cc1nn(C)c2nc3c(ccc4ncccc43)c(NCCCN(C)C)c12.Cl
minimal effective dose (Mus musculus [2]): 100 mg/kg
minimal effective dose (Mus musculus [3]): 100 mg/kg

Cc1nn(C)c2nc3cccc(NCCCN(C)C)c3cc12
Activity (Mus musculus [1]): inactive

Cc1nn(C)c2nccc(NCCCN(C)C)c12
Activity (Mus musculus [1]): inactive

Cc1nn(C)c2nc3ccc(O)cc3c(NCCCN(C)C)c12
Activity (Mus musculus [4]): inactive

Cc1nn(C)c2nc3ccccc3c(NCCCN(CCO)CCO)c12
Activity (Mus musculus [4]): inactive

Cc1nn(-c2ccccc2)c2nc3ccccc3c(NCCCN(C)C)c12
Activity (Mus musculus [4]): inactive

COc1cc(OC)c2c(NCCCN(C)C)c3c(C)nn(C)c3nc2c1.Cl
minimal effective dose (Mus musculus [2]): 25 mg/kg
minimal effective dose (Mus musculus [3]): 25 mg/kg

Cc1nn(C)c2nc3ccccc3c(CCNCCCNCCCN(C)C)c12
Activity (Mus musculus [4]): inactive

Cc1nn(CC(=O)NCCCN(C)C)c2nc3ccccc3c(NCCCN(C)C)c12
Activity (Mus musculus [4]): inactive

Cc1cc(NCCCNc2c3ccccc3nc3c2c(C)nn3C)n(C)n1
Activity (Mus musculus [4]): inactive

Cc1nn(C)c2nc3ccc(F)cc3c(NCCCN(C)C)c12.Cl
minimal effective dose (Mus musculus [3]): ≥ 400 mg/kg

Cc1nn(CCO)c2nc3ccccc3c(NCCCN(C)C)c12
Activity (Mus musculus [4]): inactive

Cc1nn(C)c2nc3ccccc3c(NCCCCCCN(C)C)c12.Cl
minimal effective dose (Mus musculus [3]): 200 mg/kg

COC(=O)c1ccc2c(NCCCN(C)C)c3c(C)nn(C)c3nc2c1
Activity (Mus musculus [4]): inactive

Cc1nn(C)c2nc3ccc(S(=O)(=O)NCCCN(C)C)cc3c(NCCCN(C)C)c12
Activity (Mus musculus [4]): inactive

Cc1nn(C)c2nc3ccccc3c(NCc3ccccc3N(C)C)c12
Activity (Mus musculus [4]): inactive

Cc1nn(C)c2ncc(C(=O)O)c(NCCCN(C)C)c12
Activity (Mus musculus [1]): inactive

Cc1nn(C)c2nc3ccc(N)cc3c(NCCCN(C)C)c12
Activity (Mus musculus [4]): inactive

CCN(CC)CC(O)CNc1c2ccccc2nc2c1c(C)nn2C.Cl (centres undefined)
minimal effective dose (Mus musculus [3]): 400 mg/kg

Cc1cccc2c(NCCCN(C)C)c3ccccc3nc12
Activity (Mus musculus [1]): inactive

Cc1nn(C)c2nc3cc(Cl)ccc3c(NCCCN(C)C)c12.Cl
minimal effective dose (Mus musculus [2]): ≥ 100 mg/kg
minimal effective dose (Mus musculus [3]): ≥ 100 mg/kg

Cc1nn(-c2ccc(C(=O)O)cc2)c2nc3ccccc3c(NCCCN(C)C)c12
Activity (Mus musculus [4]): inactive

Cc1nn(C)c2nc3ccc(S(N)(=O)=O)cc3c(NCCCN(C)C)c12
Activity (Mus musculus [4]): inactive

Cc1nn(C)c2nc3ccccc3c(NCCCCNc3c4ccccc4nc4c3c(C)nn4C)c12
minimal effective dose (Mus musculus [2]): ≥ 300 mg/kg
